# ZTA DNA inh – ZTA (EBV) inhibition in EBNA-1 counter-screen | P03206 | ZTA-DNA binding, fluorescence polarization | inhibition, % at 11 µM | 320,000 compounds, 0.15% hits | AID 2234; in the data active means inhibition above about 33%
# Target sequence (P03206 whole entry, looked up): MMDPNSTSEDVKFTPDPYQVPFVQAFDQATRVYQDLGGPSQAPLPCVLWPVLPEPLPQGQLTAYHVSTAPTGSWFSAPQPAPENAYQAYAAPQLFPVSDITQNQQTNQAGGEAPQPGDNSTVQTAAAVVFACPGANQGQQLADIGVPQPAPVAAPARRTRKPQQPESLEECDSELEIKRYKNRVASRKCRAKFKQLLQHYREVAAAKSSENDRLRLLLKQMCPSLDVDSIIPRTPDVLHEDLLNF
# PP1 counter – PP1-alpha (human) inhibition in PP5 counter-screen; P62136; purified PP1alpha, OMFP fluorescence; inhibition, % at 6.7 µM; 320,000 compounds, 0.9% hits; AID 2235;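 active means inhibition above the mean inhibition of all tested compounds plus 3 SD, computed separately for each screening campaign, cut at about 15% in these data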
# Target sequence (P62136 whole entry, looked up): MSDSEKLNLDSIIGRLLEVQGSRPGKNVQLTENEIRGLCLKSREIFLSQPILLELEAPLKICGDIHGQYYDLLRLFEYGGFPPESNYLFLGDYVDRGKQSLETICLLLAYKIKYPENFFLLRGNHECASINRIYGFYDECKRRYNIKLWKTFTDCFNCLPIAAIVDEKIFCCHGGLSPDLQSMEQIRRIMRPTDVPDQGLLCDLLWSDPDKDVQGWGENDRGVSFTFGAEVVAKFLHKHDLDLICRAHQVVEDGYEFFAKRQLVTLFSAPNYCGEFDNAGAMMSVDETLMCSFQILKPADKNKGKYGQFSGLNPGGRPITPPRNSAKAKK
# NS3 helicase inh – inhibitors of Hepatitis C virus NS3 helicase; NS3 helicase DNA unwinding, Cy5 molecular beacon fluorescence; inhibition, % at 10.9 µM; 290,000 compounds, 0.56% hits; AID 1800;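 active means inhibition above the mean of all tested compounds plus 3 SD, set per campaign, cut at about 35% in these data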;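 further: 0% = DMSO wells and 100% = thioflavine S control wells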
#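 Measured by: Cy5 fluorescence, 0 and 60 min reads / Assay system: NS3 helicase fragment of HCV / Control set: low DMSO, high thioflavine S at 110 µM / Times: 1 h reaction at 25 °C, ATP-initiated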
# EBNA-1 inh – blocks EBNA-1 binding to DNA | EBNA-1 DNA binding, fluorescence polarization | inhibition, % at 14.8 µM | 300,000 compounds, 0.34% hits | AID 1950; in the data active means inhibition above about 28%
# core dimer inh – HCV core protein dimerization inhibition; inhibition, % at 5 µM; AID 1899; TR-FRET GST/Flag-core106 dimerization, 1536-well; 300,000 compounds, 0.33% hits;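 active means inhibition above the mean of all tested compounds plus 3 SD, set per screening campaign, cut at about 45% in these data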
#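 Test system: GST/Flag-tagged HCV core106 proteins; Medium: KF-containing HEPES buffer, pH 7.45, DTT, CHAPS, BSA; Times: compound-protein-antibody incubation 4 h at 22.5 °C; Detection: TR-FRET 671 and 617 nm emission; Benchmarks: wells lacking GST-core106 and wells with excess unlabelled core106.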
# PP1 confirm – human PP1 phosphatase inhibition, confirmation. 1,900 compounds, 52% hits. shares compounds with PP1 counter. purified PP1alpha, OMFP substrate fluorescence. inhibition, % at 6.7 µM;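 active means mean PP1 inhibition above a set limit taken from the earlier primary screen, cut at about 15% in these data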
# PP5 inh counter – PP5 phosphatase inhibition, counter-screen for PP1 inhibitors | shares compounds with PP1 counter | purified PP5c, OMFP fluorescence | inhibition, % at 6.7 µM | 1,900 compounds, 4% hits;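 active means mean PP5 inhibition over triplicate wells above about 9.5% taken from the earlier PP1 screen, limit read from the data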
# * hit, by the source's call; . = not tested or not shown. Only some compounds are listed: those with a hit (about 1.9% of all), similar ones and a draw of the others.
SMILES,ZTA DNA inh,PP1 counter,NS3 helicase inh,EBNA-1 inh,core dimer inh,PP1 confirm,PP5 inh counter
CCC(C)(C)n1nnnc1C(c1ccccc1F)N1CCN(C(=O)c2ccco2)CC1 (stereo not given),-0.5,-1.4,-7.8,-3.6,-4.1,.,.
Cc1oc(-c2ccc(Cl)cc2)cc1-c1nn2c(-c3ccoc3C)nnc2s1,9.7,24.2*,42.3*,22.8,83.5*,19.0*,0.6
Cc1cccc(-n2c(CNC(=O)c3ccc(S(=O)(=O)N(C)C)cc3)nnc2SCC(=O)Nc2ccc(F)cc2)c1,-13.0,6.1,-9.9,-2.1,-6.5,.,.
COc1cccc(NC(=O)C(=O)c2cn(CC(=O)N3CCCC3)c3ccccc23)c1,0.6,0.3,-7.1,-10.0,8.6,.,.
COc1ccc(CCC2(C)NC(=O)N(C(C)C(=O)Nc3ccccc3F)C2=O)cc1 (stereo not given),-0.9,-3.7,.,.,.,.,.
COc1cc(/C=C2\SC(=S)NC2=O)ccc1OS(=O)(=O)c1ccccc1,20.2,19.1*,15.9,9.2,21.2,20.9*,1.7
CCC(=O)c1ccc(OCC(=O)Nc2nc(-c3cccnc3)cs2)cc1,14.8,17.9*,.,-10.2,16.1,29.0*,-6.1
CCCCN(C(=O)c1ccc(N2CCCC2=O)cc1)c1c(N)n(CCC)c(=O)[nH]c1=O,10.8,2.7,.,.,.,.,.
Cn1c2ccc(F)cc2c2nnc(SCC(=O)Nc3cccc(O)c3)nc21,-12.2,2.8,-4.1,-9.6,9.9,.,.
COCc1c(C(=O)NCCOc2ccc(Cl)cc2)oc2ccccc12,9.2,-0.5,.,.,.,.,.
NC(=O)c1ccc(NC(=O)c2cnc3ccccc3n2)cc1,-4.9,-5.0,-13.1,-7.3,2.3,.,.
Cc1ccc2nc(N3CCN(C)CC3)c(C=O)c(=O)n2c1,3.8,-3.3,-10.8,1.8,-3.7,.,.
COc1cccc(/C=N/Nc2ccc([N+](=O)[O-])cn2)c1O,3.0,34.1*,12.8,-1.6,-4.7,24.1*,-0.9
Cc1ccc(S(=O)(=O)N(C)C)cc1[N+](=O)[O-],-30.0,1.6,-0.9,-14.0,1.0,.,.
N#Cc1c(-c2ccccc2)c(-c2ccccc2)nn(CC(=O)NNC(=O)Nc2ccc(Cl)c(Cl)c2)c1=O,3.8,23.1*,4.2,-1.6,33.3,11.8,3.4
O=C(Nc1cc(S(=O)(=O)N2CCCCC2)ccc1Cl)c1ccccc1NS(=O)(=O)c1ccc(F)cc1,19.6,19.9*,2.2,12.2,23.2,13.7,7.5
Cc1cccc(CSc2ccc3nnc(-c4ccccn4)n3n2)c1,1.5,18.8*,-4.4,-3.5,-1.4,7.9,-6.5
CCOC(=O)Oc1c(OC)cc(C(=O)O[C@@H]2C[C@@H]3CN4CCc5c([nH]c6cc(OC)ccc56)[C@H]4C[C@@H]3[C@H](C(=O)OC)[C@H]2OC)cc1OC,-5.8,19.5*,.,-9.8,3.1,-0.4,4.6
CN1CCN(C(c2ccccn2)c2cc(Cl)c3cccnc3c2O)CC1 (stereo not given),-16.8,72.3*,12.6,1.0,-8.1,58.6*,6.0
Oc1c(C(c2ccccc2Cl)N2CCCC2)ccc2cccnc12 (stereo not given),7.3,20.7*,10.0,4.5,3.6,10.8,0.4
O=C(Nc1ccc(Cl)c(Cl)c1)Nc1ccc(N2CCCC2)c(S(=O)(=O)Nc2ccccc2Cl)c1,-4.8,17.8*,-8.6,-3.0,26.4,13.8,-0.4
CNC(=O)/C(C#N)=C/c1ccc(-c2ccc(Cl)cc2)o1,19.1,20.1*,-10.9,-1.9,37.1,15.8*,-3.4
COc1ccc(N2CCN(C(=O)C3CCN(C(=O)c4ccc([N+](=O)[O-])cc4)CC3)CC2)cc1,-1.1,-2.9,3.8,7.4,-3.0,.,.
CCN1C(=O)[C@@H]2[C@@H](c3ccc(-c4ccc(Cl)c(Cl)c4)c(OC)c3)N3CCC[C@@]3(C(=O)OC)[C@@H]2C1=O,7.8,10.6,.,5.3,7.3,.,.
COc1cc(F)ccc1S(=O)(=O)N1CCN(c2ccccc2)CC1,5.8,-71.3,-1.0,-3.4,8.2,-1.6,-4.2
SMILES,ZTA DNA inh,PP1 counter,NS3 helicase inh,EBNA-1 inh,core dimer inh,PP1 confirm,PP5 inh counter
Nc1[nH]c2cc([N+](=O)[O-])ccc2c1-c1ccccn1,-6.9,3.3,-7.4,-3.0,-61.8,.,.
O=C(Nc1nnc(-c2ccco2)o1)c1ccc(Cl)s1,4.4,17.5*,12.3,6.9,-0.2,3.2,-2.3
Cc1ccc(CNC(=O)c2cc(-c3ccccc3)nn2CC2CC(c3cccc([N+](=O)[O-])c3)=NO2)cc1 (stereo not given),3.6,9.8,.,-6.3,7.8,.,.
Cc1cc(N2C(=O)C(O)=C(C(=O)c3ccc(C)o3)C2c2ccc([N+](=O)[O-])cc2)no1 (stereo not given),14.2,18.3*,22.1,-0.2,12.0,13.9,-0.4
Cc1sc2nc(CSc3ccc([N+](=O)[O-])c(C(F)(F)F)c3)[nH]c(=O)c2c1C,-15.1,27.4*,11.0,7.3,5.5,8.7,-2.4
COc1ccc(S(=O)(=O)c2c(C)c(NS(=O)(=O)c3ccccc3)cc(C)c2O)cc1,1.6,20.7*,-4.4,0.0,4.4,0.4,0.9
Cn1cccc1-c1cc(C(=O)N/N=C/c2ccccc2Cl)[nH]n1,7.6,0.3,3.1,4.6,5.2,.,.
COCC(=O)N1CCc2ccc(NC(=O)c3ccc(C(F)(F)F)cc3)cc2C1,-13.2,1.5,-9.4,-11.5,-2.4,.,.
O=C(CCNc1ccc(Cc2ccncc2)cc1)c1ccc([N+](=O)[O-])cc1,6.4,18.5*,5.9,10.7,20.0,4.9,-1.2
CCCCNc1nc(=S)n(-c2ccccc2)c(C)c1C(C)=O,-11.7,-2.1,10.9,-4.7,-7.8,.,.
CCCCCCCCC/C(=N\O)c1ccccn1,5.4,32.2*,3.1,-10.6,-1.3,28.1*,-5.1
COc1ccccc1-c1cc(C(=O)N/N=C/c2ccoc2)c2ccccc2n1,3.8,3.4,6.3,-9.4,0.0,.,.
CCOC(=O)Cc1cc(=O)n2[nH]c(C)c(-c3ccc(Cl)cc3)c2n1,7.0,24.8*,15.0,-15.3,-10.7,18.2*,-5.1
COc1ccc(NC(=O)CSc2nc(O)cc(=O)n2-c2ccc(OC)cc2)cc1,-1.5,19.5*,24.4,2.6,8.9,-4.5,-7.5
CN(C)/C=C1/C(=O)N(c2ccc([N+](=O)[O-])cc2)N=C1c1ccccc1,-0.5,19.9*,18.9,6.5,2.0,10.6,1.7
O=C1NN(c2ccc(Cl)c(Cl)c2)C(=O)/C1=C/c1cccc(OC(=O)c2cccs2)c1,1.6,27.2*,4.3,3.8,-5.7,23.2*,-0.1
CCc1ccccc1NS(=O)(=O)Cc1ccccc1,-7.7,0.2,0.7,-5.5,1.0,.,.
COc1cc(Br)cc(/C=N/NC(=O)Cc2ccccc2)c1O,-10.7,18.9*,.,-2.7,-4.8,14.3,-4.3
CCCCCCCCCCOC(=O)Cn1c(COc2ccccc2)[n+](C)c2ccccc21,7.7,35.8*,-81.3,4.2,-14.1,9.3,3.5
Nc1ncc([N+](=O)[O-])cc1S(=O)(=O)c1ccccc1,18.6,-1.1,.,3.3,-2.1,.,.

# Compound activity deposited in PubChem by The Scripps Research Institute Molecular Screening Center.
